Test results taken from ChEMBL document CHEMBL4828728, “Antiplasmodial 2-thiophenoxy-3-trichloromethyl quinoxalines target the apicoplast of Plasmodium falciparum” (Eur J Med Chem, 2021).
The source made the active and inactive calls. The calls are words filed in the database; no cut-off is given here.

Tested on: not listed separately
Assay: Genotoxicity in human HepG2 cells assessed as induction of alkali labile sites at 1 mM measured after 2 hrs by alkali comet assay
Conditions: hepg2, 1000 µM

Row | SMILES | Activity
1 | COS(C)(=O)=O [METHANESULFONIC ACID METHYL ESTER] | Toxic

Tested on: Plasmodium falciparum
Assay: Antiplasmodial activity against Plasmodium falciparum 3D7 assessed as reduction in parasite development by measuring enriched culture in mid trophozite parasites at 0.3 uM measured after 48 hrs by DAPI/TPT staining based epifluorescence microscopic analysis
Assay type: functional, organism-based
Conditions: not given
Procedure, shortened: (§1)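 Sorbitol-synchronized (5%) 3D7 blood-stage cultures expressing HA-tagged TPT, grown in RPMI-HEPES with 5% AlbuMAX II, 2% hematocrit, 1% O2/5% CO2, 37 °C; exposed 48 h to 0.3 μM or DMSO. Fixed in 4% PFA/0.0075% glutaraldehyde, Triton-permeabilized, stained with anti-HA plus Alexa 488 secondary and DAPI; imaged by epifluorescence with DIC.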

Row | SMILES | Activity
2 | ClC(Cl)(Cl)c1nc2ccccc2nc1Sc1ccccc1 | Active

Tested on: Plasmodium falciparum
Assay: Inhibition of apicoplast development in Plasmodium falciparum 3D7 assessed as reduction in parasite growth at 0.3 uM measured during 48 hrs of first cycle of parasite development by SYBR green I based fluorescence assay
Assay type: functional, organism-based
Conditions: not given
Procedure, shortened: (§2)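 3D7 cultures held at 0.3 μM or DMSO across three 48 h cycles, diluted 1/10 each cycle. At 48, 96 and 144 h, aliquots were lysed in SYBR Green I buffer (Tris pH 7.5, EDTA, saponin, Triton X-100) for 1 h at room temperature in the dark. Fluorescence read at 485/538 nm; growth expressed as treated/untreated ratio, n=3, SD.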

Row | SMILES | Activity
3 | ClC(Cl)(Cl)c1nc2ccccc2nc1Sc1ccccc1 | Active

Tested on: Plasmodium falciparum
Assay: Antiplasmodial activity against Plasmodium falciparum 3D7 assessed as reduction in parasite development by measuring defect in parasite replication at 0.3 uM measured after 48 hrs by DAPI/TPT staining based epifluorescence microscopic analysis
Assay type: functional, organism-based
Conditions: not given
Procedure, shortened: as §1

Row | SMILES | Activity
4 | ClC(Cl)(Cl)c1nc2ccccc2nc1Sc1ccccc1 | Active

Tested on: not listed separately
Assay: Genotoxicity in human HepG2 cells assessed as induction of DNA strand breaks at 28 uM measured after 2 to 72 hrs by alkali comet assay
Assay type: cell-based
Conditions: hepg2, 28 µM, time 2-72 hrs
Procedure, shortened: (§3)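 HepG2 (passage 11-15, EMEM with 10% FBS) exposed to 5.6 or 28 μM for 2 h or 72 h; vehicle 0.5% DMSO; 1 mM MMS 2 h positive control. Alkaline comet: lysis pH 10 at 4 °C 1 h, unwinding 40 min at pH >13, electrophoresis 1 V/cm 20 min. DAPI staining, % tail DNA; median of 50 comets per duplicate gel, mean of three experiments ±SD.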

Row | SMILES | Activity
5 | ClC(Cl)(Cl)c1nc2ccccc2nc1Sc1ccccc1 | Non-Toxic

Tested on: Plasmodium falciparum
Assay: Inhibition of apicoplast development in hepatic stage of Plasmodium falciparum NF135 infected in human hepatocytes assessed as proportion of schizonts with partial and complete alteration of apicoplast signal at 30 uM incubated for 3 hrs with daily replacement of fresh medium containing compound until day 6 post infection by confocal microscopy
Assay type: functional
Set-up: scale not given: the % may be the effect or the level left
Conditions: time 6 day
Procedure, shortened: (§4)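 Primary human hepatocytes infected with NF135 sporozoites (30,000/well), drug present from infection, washed at 3 h and renewed daily until fixing at day 6 (4% PFA). Apicoplast stained with anti-ACP antibody, parasites with anti-HSP70, DNA with DAPI, imaged by confocal microscopy. 100 parasites scored as normal or partially/completely altered apicoplast, given as percentage distribution.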

Row | SMILES | Activity [%]
6 | ClC(Cl)(Cl)c1nc2ccccc2nc1Sc1ccccc1 | 93

Tested on: not listed separately
Assay: Cytotoxicity against African green monkey Vero cells assessed as reduction in cell viability measured after 48 hrs by MTT assay
Assay type: cell-based
Conditions: chlorocebus sabaeus
Procedure, shortened: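 Vero cells in MEM with 10% FBS; 5×10³ cells/well, 24 h attachment, then compound dilutions (DMSO <0.5% final) for 48 h at 37 °C. Precipitate check, MTT 0.5 mg/mL 2 h, DMSO solubilization, A570/630. Viability relative to untreated; doxorubicin control; CC50 from dose-response, triplicates, mean of three independent experiments.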

Row | SMILES | CC50 at 48 h [µM]
7 | ClC(Cl)(Cl)c1nc2ccccc2nc1Sc1ccccc1 | 63.5

Tested on: Plasmodium falciparum
Assay: Inhibition of apicoplast development in Plasmodium falciparum 3D7 assessed as delayed death phenotype at 0.3 uM measured during 48 hrs of three cycles of parasite development by SYBR green I based fluorescence assay
Assay type: functional, organism-based
Conditions: not given
Procedure, shortened: as §2

Row | SMILES | Activity
8 | ClC(Cl)(Cl)c1nc2ccccc2nc1Sc1ccccc1 | Active
9 | Cc1nc2ccccc2nc1Sc1ccccc1 | inactive

Tested on: Plasmodium falciparum
Assay: Antiplasmodial activity against multidrug-resistant Plasmodium falciparum K1 infected in human erythrocytes assessed as reduction in parasite growth incubated for 72 hrs by SYBR green I fluorescence based assay
Assay type: functional, organism-based
Conditions: K1, Erythrocyte

Row | SMILES | EC50 [µM]
10 | FC(F)(F)c1nc2ccccc2nc1Sc1ccccc1 | > 50
11 | C[C@H]1c2cccc(O)c2C(=O)C2=C(O)[C@]3(O)C(=O)C(C(N)=O)=C(O)[C@@H](N(C)C)[C@@H]3[C@@H](O)[C@@H]21 [DOXYCYCLINE] | 6
12 | Clc1cccc(Sc2nc3ccccc3nc2C(Cl)(Cl)Cl)c1 | 0.41
13 | COc1ccc(Cl)c(Sc2nc3ccccc3nc2C(Cl)(Cl)Cl)c1 | 0.46
14 | c1ccc(Sc2cnc3ccccc3n2)cc1 | > 50
15 | O=C1C(O)=C([C@H]2CC[C@H](c3ccc(Cl)cc3)CC2)C(=O)c2ccccc21 [ATOVAQUONE] | 0.001
16 | Cc1ccc(Sc2nc3ccccc3nc2C(Cl)(Cl)Cl)cc1 | 1.5
17 | CCN(CC)CCCC(C)Nc1ccnc2cc(Cl)ccc12 (stereo not given) [CHLOROQUINE] | 0.8
18 | Clc1cccc(Sc2nc3ccccc3nc2C(Cl)(Cl)Cl)c1Cl | 0.31
19 | ClC(Cl)(Cl)c1nc2ccccc2nc1Sc1ccccc1 | 0.32
20 | Cc1nc2ccccc2nc1Sc1ccccc1 | > 50

Tested on: Plasmodium falciparum
Assay: Inhibition of apicoplast biogenesis in Plasmodium falciparum 3D7 assessed as loss of apicoplast at 0.3 uM measured after 48 hrs by DAPI/TPT staining based epifluorescence microscopic analysis
Assay type: functional, organism-based
Conditions: not given
Procedure, shortened: as §1

Row | SMILES | inhibition
21 | ClC(Cl)(Cl)c1nc2ccccc2nc1Sc1ccccc1 | Active

Tested on: not listed separately
Assay: Toxicity in human hepatocytes assessed as reduction in nuclei number up to 30 uM by microscopic analysis
Assay type: cell-based, Hepatocyte
Conditions: not given
Procedure, shortened: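 Cryopreserved primary human hepatocytes, 80,000 per collagen-coated well in William's E medium, inoculated with 30,000 NF135 sporozoites/well and centrifuged. Serial drug dilutions added with sporozoites, renewed daily until 4% PFA fixation at day 6. Stained with anti-HSP70 and DAPI; hepatocyte nuclei counted across scanned microscopic fields, treated versus control.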

Row | SMILES | Activity
22 | ClC(Cl)(Cl)c1nc2ccccc2nc1Sc1ccccc1 | Non-Toxic

Tested on: not listed separately
Assay: Genotoxicity in human HepG2 cells assessed as induction of DNA strand breaks at 5.6 uM measured after 2 to 72 hrs by alkali comet assay
Assay type: cell-based
Conditions: hepg2, 5.6 µM, time 2-72 hrs
Procedure, shortened: as §3

Row | SMILES | Activity
23 | ClC(Cl)(Cl)c1nc2ccccc2nc1Sc1ccccc1 | Non-Toxic

Tested on: not listed separately
Assay: Cytotoxicity against human HepG2 cells assessed as reduction in cell viability measured after 72 hrs by MTT assay
Assay type: cell-based
Conditions: not given
Procedure, shortened: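 HepG2 in MEM with 10% FBS, 5×10³ cells/well; 24 h attachment, then serial dilutions (DMSO <0.5% final) for 72 h at 37 °C, wells checked for precipitate. MTT 0.5 mg/mL for 2 h, formazan in DMSO, A570 with 630 nm reference. Viability versus untreated; doxorubicin positive control; CC50 from dose-response curve, triplicates, mean of three independent experiments.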

Row | SMILES | CC50 at 72 h [µM]
24 | FC(F)(F)c1nc2ccccc2nc1Sc1ccccc1 | > 50
25 | Clc1cccc(Sc2nc3ccccc3nc2C(Cl)(Cl)Cl)c1 | 38.3
26 | COc1ccc(Cl)c(Sc2nc3ccccc3nc2C(Cl)(Cl)Cl)c1 | 58.4
27 | c1ccc(Sc2cnc3ccccc3n2)cc1 | > 50
28 | O=C1C(O)=C([C@H]2CC[C@H](c3ccc(Cl)cc3)CC2)C(=O)c2ccccc21 [ATOVAQUONE] | > 15.6
29 | Cc1ccc(Sc2nc3ccccc3nc2C(Cl)(Cl)Cl)cc1 | 69.7
30 | Clc1cccc(Sc2nc3ccccc3nc2C(Cl)(Cl)Cl)c1Cl | 34.6
31 | ClC(Cl)(Cl)c1nc2ccccc2nc1Sc1ccccc1 | 56
32 | Cc1nc2ccccc2nc1Sc1ccccc1 | > 25

Tested on: Plasmodium falciparum
Assay: Antiplasmodial activity against Plasmodium falciparum NF135 sporozoites infected in human hepatocytes assessed as reduction in parasite size without affecting parasite number incubated for 3 hrs with daily replacement of fresh medium containing compound until day 6 post infection by fluorescence microscopic analysis
Assay type: functional, organism-based
Conditions: Hepatocyte, time 6.0 day
Procedure, shortened: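 Cryopreserved primary human hepatocytes seeded at 80,000/well on collagen I in supplemented William's E, then infected with 30,000 NF135 sporozoites/well from A. stephensi salivary glands. Plates centrifuged 10 min, serial drug dilutions added at infection, washed at 3 h, drug medium renewed daily. Fixed day 6 in 4% PFA, EEFs stained with anti-HSP70 plus DAPI, counted by fluorescence microscopy or high-content imaging.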

Row | SMILES | Activity
33 | ClC(Cl)(Cl)c1nc2ccccc2nc1Sc1ccccc1 | Dose-Dependent Effect

Tested on: Plasmodium falciparum
Assay: Inhibition of apicoplast development in hepatic stage of Plasmodium falciparum NF135 infected in human hepatocytes assessed as condensation of apicoplast protein ACP signal incubated for 3 hrs with daily replacement of fresh medium containing compound until day 6 post infection by confocal microscopy
Assay type: functional, organism-based
Conditions: time 6.0 day
Procedure, shortened: as §4

Row | SMILES | inhibition
34 | ClC(Cl)(Cl)c1nc2ccccc2nc1Sc1ccccc1 | Active

Tested on: Plasmodium falciparum
Assay: Inhibition of apicoplast biogenesis in Plasmodium falciparum 3D7 assessed as reduction in apicoplast development, elongation and branching at 0.3 uM measured after 48 hrs by DAPI/TPT staining based epifluorescence microscopic analysis
Assay type: functional, organism-based
Conditions: not given
Procedure, shortened: as §1

Row | SMILES | inhibition
35 | ClC(Cl)(Cl)c1nc2ccccc2nc1Sc1ccccc1 | Active

Tested on: not listed separately
Assay: Aqueous solubility of the compound
Assay type: physicochemical
Conditions: buffer

Row | SMILES | solubility
36 | Clc1cccc(Sc2nc3ccccc3nc2C(Cl)(Cl)Cl)c1 | Soluble
37 | COc1ccc(Cl)c(Sc2nc3ccccc3nc2C(Cl)(Cl)Cl)c1 | Soluble
38 | Cc1ccc(Sc2nc3ccccc3nc2C(Cl)(Cl)Cl)cc1 | Soluble
39 | Clc1cccc(Sc2nc3ccccc3nc2C(Cl)(Cl)Cl)c1Cl | Soluble
40 | ClC(Cl)(Cl)c1nc2ccccc2nc1Sc1ccccc1 | Soluble

Tested on: not listed separately
Assay: Genotoxicity in human HepG2 cells assessed as induction of alkali labile sites at 28 uM measured after 2 to 72 hrs by alkali comet assay
Assay type: cell-based
Conditions: hepg2, 28 µM, time 2-72 hrs
Procedure, shortened: as §3

Row | SMILES | Activity
41 | ClC(Cl)(Cl)c1nc2ccccc2nc1Sc1ccccc1 | Non-Toxic

Tested on: not listed separately
Assay: Selectivity index, ratio of CC50 for cytotoxicity against human HepG2 cells to EC50 for antiplasmodial activity against multidrug-resistant Plasmodium falciparum K1 infected in human erythrocytes
Assay type: toxicity, cell-based
Conditions: read-out: Ratio CC50/EC50

Row | SMILES | selectivity ratio
42 | C[C@H]1c2cccc(O)c2C(=O)C2=C(O)[C@]3(O)C(=O)C(C(N)=O)=C(O)[C@@H](N(C)C)[C@@H]3[C@@H](O)[C@@H]21 [DOXYCYCLINE] | 3.3
43 | Clc1cccc(Sc2nc3ccccc3nc2C(Cl)(Cl)Cl)c1 | 93.4
44 | COc1ccc(Cl)c(Sc2nc3ccccc3nc2C(Cl)(Cl)Cl)c1 | 127
45 | Cc1ccc(Sc2nc3ccccc3nc2C(Cl)(Cl)Cl)cc1 | 46.5
46 | Clc1cccc(Sc2nc3ccccc3nc2C(Cl)(Cl)Cl)c1Cl | 112
47 | ClC(Cl)(Cl)c1nc2ccccc2nc1Sc1ccccc1 | 175

Tested on: not listed separately
Assay: Genotoxicity in human HepG2 cells assessed as induction of DNA strand breaks at 1 mM measured after 2 hrs by alkali comet assay
Conditions: hepg2, 1000 µM

Row | SMILES | Activity
48 | COS(C)(=O)=O [METHANESULFONIC ACID METHYL ESTER] | Toxic

Tested on: not listed separately
Assay: Genotoxicity in human HepG2 cells assessed as induction of alkali labile sites at 5.6 uM measured after 2 to 72 hrs by alkali comet assay
Assay type: cell-based
Conditions: hepg2, 5.6 µM, time 2-72 hrs
Procedure, shortened: as §3

Row | SMILES | Activity
49 | ClC(Cl)(Cl)c1nc2ccccc2nc1Sc1ccccc1 | Non-Toxic

Tested on: not listed separately
Assay: Cytotoxicity against CHO cells assessed as reduction in cell viability measured after 24 hrs by MTT assay
Assay type: cell-based, Cricetulus griseus
Conditions: chinese hamster
Procedure, shortened: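 CHO cells grown in RPMI with 10% FBS; 5×10³ cells/well, 24 h attachment, then compound dilutions (DMSO <0.5% final) for 24 h at 37 °C. Precipitate check, MTT 0.5 mg/mL 2 h, DMSO solubilization, A570/630. Percent viability against untreated; doxorubicin control; CC50 from dose-response, triplicates, mean of three independent experiments.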

Row | SMILES | CC50 at 24 h [µM]
50 | ClC(Cl)(Cl)c1nc2ccccc2nc1Sc1ccccc1 | 58.5
